# System: Fibroblast
# Assay: Multiplex assay against human fibroblast
# Type: toxicity, cell-based
# In short: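 Imaging took place on a CQ1 microscope at 37°C and 5% CO2 once compound had been added to live cells stained at seeding with Hoechst33342, BioTracker Green Microtubule Cytoskeleton Dye, MitoTracker Red and Annexin V Alexa Fluor 680. CellPathfinder machine-learning gating classed cells as Hoechst high-intensity objects or normal cells, classed normal cells as having healthy, pyknosed or fragmented nuclei, and classed pyknosed cells as mitotic or apoptotic. Tubulin, mitochondrial-mass and membrane-permeability phenotypes are per cents of the healthy-nucleus cells.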
# [1] = 12 h, 1 µM, compound concentration 1 uM, replicate 1
# [2] = 12 h, 1 µM, compound concentration 1 uM, replicate 2
# [3] = 12 h, 10 µM, compound concentration 10 uM, replicate 1
# [4] = 12 h, 10 µM, compound concentration 10 uM, replicate 2
# [5] = 24 h, 1 µM, compound concentration 1 uM, replicate 1
# [6] = 24 h, 1 µM, compound concentration 1 uM, replicate 2
# [7] = 24 h, 10 µM, compound concentration 10 uM, replicate 1
# [8] = 24 h, 10 µM, compound concentration 10 uM, replicate 2
# [9] = 48 h, 1 µM, compound concentration 1 uM, replicate 1
# [10] = 48 h, 1 µM, compound concentration 1 uM, replicate 2
# [11] = 48 h, 10 µM, compound concentration 10 uM, replicate 1
# [12] = 48 h, 10 µM, compound concentration 10 uM, replicate 2
compound,measurement,setting,value
CC(/C=C1\SC(=S)N(CCCC(=O)Nc2ccc(C(=O)O)c(O)c2)C1=O)=C\c1ccccc1,Population Apoptotic (%),[1],59%
same,Population Fragmented Nuclei (%),[1],22%
same,Population Healthy Nuclei (%),[1],47%
same,Population Hoechst High Intensity Objects (%),[1],11%
same,Population Membrane Permeable-Phenotype (%),[1],31%
same,Population Mitochondria Different-Phenotype (%),[1],4%
same,Population Mitotic Cells (%),[1],40%
same,Population Normal (%),[1],88%
same,Population Pyknosed Nuclei (%),[1],29%
same,Population Tubulin-Different-Phenotype (%),[1],38%
same,Total Cell Count,[1],167
same,Population Apoptotic (%),[2],33%
same,Population Fragmented Nuclei (%),[2],10%
same,Population Healthy Nuclei (%),[2],81%
same,Population Hoechst High Intensity Objects (%),[2],6%
same,Population Membrane Permeable-Phenotype (%),[2],7%
same,Population Mitochondria Different-Phenotype (%),[2],7%
same,Population Mitotic Cells (%),[2],66%
same,Population Normal (%),[2],93%
same,Population Pyknosed Nuclei (%),[2],7%
same,Population Tubulin-Different-Phenotype (%),[2],7%
same,Total Cell Count,[2],65
same,Population Apoptotic (%),[3],62%
same,Population Fragmented Nuclei (%),[3],32%
same,Population Healthy Nuclei (%),[3],48%
same,Population Hoechst High Intensity Objects (%),[3],61%
same,Population Membrane Permeable-Phenotype (%),[3],40%
same,Population Mitochondria Different-Phenotype (%),[3],9%
same,Population Mitotic Cells (%),[3],37%
same,Population Normal (%),[3],38%
same,Population Pyknosed Nuclei (%),[3],18%
same,Population Tubulin-Different-Phenotype (%),[3],54%
same,Total Cell Count,[3],331
same,Population Apoptotic (%),[4],44%
same,Population Fragmented Nuclei (%),[4],17%
same,Population Healthy Nuclei (%),[4],72%
same,Population Hoechst High Intensity Objects (%),[4],7%
same,Population Membrane Permeable-Phenotype (%),[4],6%
same,Population Mitochondria Different-Phenotype (%),[4],6%
same,Population Mitotic Cells (%),[4],55%
same,Population Normal (%),[4],92%
same,Population Pyknosed Nuclei (%),[4],10%
same,Population Tubulin-Different-Phenotype (%),[4],9%
same,Total Cell Count,[4],88
same,Population Apoptotic (%),[5],54%
same,Population Fragmented Nuclei (%),[5],23%
same,Population Healthy Nuclei (%),[5],50%
same,Population Hoechst High Intensity Objects (%),[5],7%
same,Population Membrane Permeable-Phenotype (%),[5],29%
same,Population Mitochondria Different-Phenotype (%),[5],1%
same,Population Mitotic Cells (%),[5],45%
same,Population Normal (%),[5],92%
same,Population Pyknosed Nuclei (%),[5],25%
same,Population Tubulin-Different-Phenotype (%),[5],37%
same,Total Cell Count,[5],155
same,Population Fragmented Nuclei (%),[6],12%
same,Population Healthy Nuclei (%),[6],76%
same,Population Hoechst High Intensity Objects (%),[6],6%
same,Population Membrane Permeable-Phenotype (%),[6],4%
same,Population Mitochondria Different-Phenotype (%),[6],10%
same,Population Normal (%),[6],93%
same,Population Pyknosed Nuclei (%),[6],10%
same,Population Tubulin-Different-Phenotype (%),[6],12%
same,Total Cell Count,[6],64
same,Population Apoptotic (%),[7],53%
same,Population Fragmented Nuclei (%),[7],32%
same,Population Healthy Nuclei (%),[7],45%
same,Population Hoechst High Intensity Objects (%),[7],57%
same,Population Membrane Permeable-Phenotype (%),[7],44%
same,Population Mitochondria Different-Phenotype (%),[7],6%
same,Population Mitotic Cells (%),[7],46%
same,Population Normal (%),[7],42%
same,Population Pyknosed Nuclei (%),[7],22%
same,Population Tubulin-Different-Phenotype (%),[7],44%
same,Total Cell Count,[7],326
same,Population Apoptotic (%),[8],44%
same,Population Fragmented Nuclei (%),[8],9%
same,Population Healthy Nuclei (%),[8],83%
same,Population Hoechst High Intensity Objects (%),[8],4%
same,Population Membrane Permeable-Phenotype (%),[8],5%
same,Population Mitochondria Different-Phenotype (%),[8],14%
same,Population Mitotic Cells (%),[8],55%
same,Population Normal (%),[8],95%
same,Population Pyknosed Nuclei (%),[8],7%
same,Population Tubulin-Different-Phenotype (%),[8],14%
same,Total Cell Count,[8],115
same,Population Apoptotic (%),[9],62%
same,Population Fragmented Nuclei (%),[9],34%
same,Population Healthy Nuclei (%),[9],52%
same,Population Hoechst High Intensity Objects (%),[9],14%
same,Population Membrane Permeable-Phenotype (%),[9],30%
same,Population Mitochondria Different-Phenotype (%),[9],3%
same,Population Mitotic Cells (%),[9],37%
same,Population Normal (%),[9],85%
same,Population Pyknosed Nuclei (%),[9],12%
same,Population Tubulin-Different-Phenotype (%),[9],33%
same,Total Cell Count,[9],146
same,Population Apoptotic (%),[10],100%
same,Population Fragmented Nuclei (%),[10],15%
same,Population Healthy Nuclei (%),[10],81%
same,Population Hoechst High Intensity Objects (%),[10],12%
same,Population Membrane Permeable-Phenotype (%),[10],18%
same,Population Mitochondria Different-Phenotype (%),[10],1%
same,Population Mitotic Cells (%),[10],0%
same,Population Normal (%),[10],87%
same,Population Pyknosed Nuclei (%),[10],2%
same,Population Tubulin-Different-Phenotype (%),[10],35%
same,Total Cell Count,[10],127
same,Population Apoptotic (%),[11],69%
same,Population Fragmented Nuclei (%),[11],49%
same,Population Healthy Nuclei (%),[11],40%
same,Population Hoechst High Intensity Objects (%),[11],55%
same,Population Membrane Permeable-Phenotype (%),[11],37%
same,Population Mitochondria Different-Phenotype (%),[11],13%
same,Population Mitotic Cells (%),[11],30%
same,Population Normal (%),[11],44%
same,Population Pyknosed Nuclei (%),[11],9%
same,Population Tubulin-Different-Phenotype (%),[11],54%
same,Total Cell Count,[11],297
same,Population Apoptotic (%),[12],33%
same,Population Fragmented Nuclei (%),[12],23%
same,Population Healthy Nuclei (%),[12],72%
same,Population Hoechst High Intensity Objects (%),[12],12%
same,Population Membrane Permeable-Phenotype (%),[12],14%
same,Population Mitochondria Different-Phenotype (%),[12],4%
same,Population Mitotic Cells (%),[12],66%
same,Population Normal (%),[12],87%
same,Population Pyknosed Nuclei (%),[12],4%
same,Population Tubulin-Different-Phenotype (%),[12],38%
same,Total Cell Count,[12],74

# Source: ChEMBL document CHEMBL4689842, “EUbOPEN Chemogenomics Library wave 1” (2021)
